Test results reported in ChEMBL document CHEMBL3351648, “Synthesis and pharmacological evaluation of 6-aminonicotinic acid analogues as novel GABA(A) receptor agonists” (Eur J Med Chem, 2014).

Columns and labels:
[1] = target: GABA-A receptor; anion channel; assay: Displacement of [3H]muscimol from GABAA receptor in SPRD rat brain synaptic membranes by scintillation counting method; format: cell membranes
Method in brief: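 Rat synaptic membranes were thawed, homogenized in ice-cold 50 mM Tris-HCl pH 7.4, and spun at 48,000g for 10 min at 4 °C, with the wash repeated four times. Incubation was with 5 nM [3H]muscimol (final) and varying test concentrations for 60 min at 0 °C, then GF/C filtration and scintillation counting.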

[2] = Dissociation constant, pKa of the compound by diode array detector method; format: physicochemical
Method in brief: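 pKa was determined by titration in methanol cosolvent at 23–48%, with three titrations per compound. An in-line diode-array detector recorded UV-Vis spectra, and the titration was mapped against the spectra of the protonated and unprotonated species.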

[3] = target: T1, GABA-A receptor; alpha-1/beta-2/gamma-2 (Homo sapiens, UniProt P14867+P47870+P18507); assay: (§1) Agonist activity at human GABAAalpha1beta2gamma2S receptor expressed in tsA-201cells by FLIPR membrane potential blue assay; conditions: tsa-201
T1 sequence (P14867 whole entry): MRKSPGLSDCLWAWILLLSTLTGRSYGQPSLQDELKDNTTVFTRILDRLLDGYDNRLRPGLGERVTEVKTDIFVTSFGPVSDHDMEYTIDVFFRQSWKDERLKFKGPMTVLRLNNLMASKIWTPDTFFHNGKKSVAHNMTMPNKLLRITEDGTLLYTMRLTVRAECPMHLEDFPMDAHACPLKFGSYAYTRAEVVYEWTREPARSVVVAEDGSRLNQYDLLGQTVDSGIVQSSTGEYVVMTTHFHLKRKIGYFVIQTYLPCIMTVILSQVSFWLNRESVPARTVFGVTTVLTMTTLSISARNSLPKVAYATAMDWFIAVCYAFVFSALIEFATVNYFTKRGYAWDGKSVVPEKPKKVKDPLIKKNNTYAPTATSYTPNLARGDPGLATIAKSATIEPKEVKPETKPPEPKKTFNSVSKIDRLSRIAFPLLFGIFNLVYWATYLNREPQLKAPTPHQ
T1 sequence (P47870 whole entry): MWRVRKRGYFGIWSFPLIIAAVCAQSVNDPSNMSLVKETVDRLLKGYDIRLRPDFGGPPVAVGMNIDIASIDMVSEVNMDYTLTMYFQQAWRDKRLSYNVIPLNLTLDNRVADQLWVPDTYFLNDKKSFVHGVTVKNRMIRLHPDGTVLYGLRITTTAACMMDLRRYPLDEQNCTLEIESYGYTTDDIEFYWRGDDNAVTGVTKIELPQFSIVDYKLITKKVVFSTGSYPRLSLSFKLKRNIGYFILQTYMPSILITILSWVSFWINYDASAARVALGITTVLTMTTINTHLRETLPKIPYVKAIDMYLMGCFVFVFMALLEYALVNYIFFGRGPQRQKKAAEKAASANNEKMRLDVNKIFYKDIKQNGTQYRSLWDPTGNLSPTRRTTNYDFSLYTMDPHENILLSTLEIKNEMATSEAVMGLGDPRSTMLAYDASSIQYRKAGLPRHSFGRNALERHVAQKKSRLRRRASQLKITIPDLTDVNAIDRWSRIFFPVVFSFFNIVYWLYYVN
T1 sequence (P18507 whole entry): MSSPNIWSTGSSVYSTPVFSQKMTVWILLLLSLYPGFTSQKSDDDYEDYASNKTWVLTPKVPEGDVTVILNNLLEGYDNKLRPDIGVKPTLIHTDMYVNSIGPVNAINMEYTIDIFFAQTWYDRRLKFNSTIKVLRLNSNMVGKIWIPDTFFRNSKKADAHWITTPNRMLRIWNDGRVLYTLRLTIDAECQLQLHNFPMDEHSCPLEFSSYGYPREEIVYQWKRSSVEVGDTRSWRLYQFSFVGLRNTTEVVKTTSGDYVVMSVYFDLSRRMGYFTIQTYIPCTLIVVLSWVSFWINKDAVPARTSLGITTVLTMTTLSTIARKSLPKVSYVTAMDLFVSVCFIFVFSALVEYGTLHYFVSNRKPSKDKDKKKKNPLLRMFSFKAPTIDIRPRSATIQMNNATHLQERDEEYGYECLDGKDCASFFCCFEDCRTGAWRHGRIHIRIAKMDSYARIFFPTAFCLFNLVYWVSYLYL
Method in brief: (§2)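 tsA201 cells (8×10^5 per 6 cm dish) were transfected with α1, α2, α3 or α5 plus β2 and γ2S cDNAs (1:1:3), or with ρ1 alone. Next day cells were replated into poly-D-lysine 96-well plates. After 16–24 h they were washed with Krebs buffer pH 7.4, given membrane-potential dye, held 30 min at 37 °C, and read at 560 nm emission. Concentration-response curves used ΔFU before versus after agonist; duplicates were run ≥3 times.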

[4] = target: GABA-A receptor; alpha-1/beta-2/gamma-2 (Homo sapiens) (UniProt P14867+P47870+P18507); assay: Agonist activity at human GABAAalpha1beta2gamma2S receptor expressed in tsA-201cells at 1 mM by FLIPR membrane potential blue assay; format: cell-based
Method in brief: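 Transfected tsA201 cells (α1β2γ2S or ρ1) were loaded with membrane-potential dye in Krebs buffer pH 7.4 for 30 min at 37 °C. Compound was applied at a single 1 mM concentration. Response was read as fluorescence change at 560 nm emission before versus after addition, in duplicate on ≥3 occasions.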

[5] = target: T2, GABA-A receptor; alpha-1/beta-2/gamma-2 (Homo sapiens, UniProt P14867+P18507+P47870); assay: as §1; method in brief: as §2
T2 sequence (P14867 whole entry): T1 sequence (P14867 whole entry)
T2 sequence (P47870 whole entry): T1 sequence (P47870 whole entry)
T2 sequence (P18507 whole entry): T1 sequence (P18507 whole entry)

[6] = target: T3, Gamma-aminobutyric acid receptor subunit rho-1 (Homo sapiens, UniProt P24046); assay: Agonist activity at human GABAA rho1 expressed in tsA-201cells by FLIPR membrane potential blue assay; method in brief: as §2
[7] = target: GABA A receptor alpha-2/beta-2/gamma-2 (Homo sapiens) (UniProt P47870+P18507+P47869); assay: Agonist activity at human GABAAalpha2beta2gamma2S receptor expressed in tsA-201cells by FLIPR membrane potential blue assay relative to GABA
[8] = Agonist activity at human GABAAalpha5beta2gamma2S receptor expressed in tsA-201cells by FLIPR membrane potential blue assay; format: cell membranes
[9] = target: GABA A receptor alpha-3/beta-2/gamma-2 (Homo sapiens) (UniProt P47870+P18507+P34903); assay: Agonist activity at human GABAAalpha3beta2gamma2S receptor expressed in tsA-201cells by FLIPR membrane potential blue assay relative to GABA
[10] = target: T4, GABA A receptor alpha-3/beta-2/gamma-2 (Homo sapiens, UniProt P18507+P34903+P47870); assay: Agonist activity at human GABAAalpha3beta2gamma2S receptor expressed in tsA-201cells by FLIPR membrane potential blue assay; method in brief: as §2
T4 sequence (P47870 whole entry): T1 sequence (P47870 whole entry)
T4 sequence (P18507 whole entry): T1 sequence (P18507 whole entry)
T4 sequence (P34903 whole entry): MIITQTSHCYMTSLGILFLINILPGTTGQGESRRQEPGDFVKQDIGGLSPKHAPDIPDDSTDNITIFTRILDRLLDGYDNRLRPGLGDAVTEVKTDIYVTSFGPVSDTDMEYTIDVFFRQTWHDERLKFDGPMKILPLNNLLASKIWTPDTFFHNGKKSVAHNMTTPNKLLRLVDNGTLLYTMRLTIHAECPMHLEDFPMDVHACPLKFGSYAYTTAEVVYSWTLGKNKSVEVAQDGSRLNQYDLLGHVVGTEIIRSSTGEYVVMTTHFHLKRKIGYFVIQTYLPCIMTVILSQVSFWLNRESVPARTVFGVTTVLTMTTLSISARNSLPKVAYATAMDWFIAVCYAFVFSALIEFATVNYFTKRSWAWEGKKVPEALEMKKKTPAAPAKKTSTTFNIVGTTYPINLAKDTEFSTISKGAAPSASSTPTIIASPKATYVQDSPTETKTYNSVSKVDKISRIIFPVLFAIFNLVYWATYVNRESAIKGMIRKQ

[11] = target: T3, Gamma-aminobutyric acid receptor subunit rho-1; assay: Agonist activity at human GABAA rho1 expressed in tsA-201cells by FLIPR membrane potential blue assay relative to GABA
[12] = target: T5, GABA A receptor alpha-2/beta-2/gamma-2 (Homo sapiens, UniProt P18507+P47869+P47870); assay: Agonist activity at human GABAAalpha2beta2gamma2S receptor expressed in tsA-201cells by FLIPR membrane potential blue assay; method in brief: as §2
T5 sequence (P47870 whole entry): T1 sequence (P47870 whole entry)
T5 sequence (P18507 whole entry): T1 sequence (P18507 whole entry)
T5 sequence (P47869 whole entry): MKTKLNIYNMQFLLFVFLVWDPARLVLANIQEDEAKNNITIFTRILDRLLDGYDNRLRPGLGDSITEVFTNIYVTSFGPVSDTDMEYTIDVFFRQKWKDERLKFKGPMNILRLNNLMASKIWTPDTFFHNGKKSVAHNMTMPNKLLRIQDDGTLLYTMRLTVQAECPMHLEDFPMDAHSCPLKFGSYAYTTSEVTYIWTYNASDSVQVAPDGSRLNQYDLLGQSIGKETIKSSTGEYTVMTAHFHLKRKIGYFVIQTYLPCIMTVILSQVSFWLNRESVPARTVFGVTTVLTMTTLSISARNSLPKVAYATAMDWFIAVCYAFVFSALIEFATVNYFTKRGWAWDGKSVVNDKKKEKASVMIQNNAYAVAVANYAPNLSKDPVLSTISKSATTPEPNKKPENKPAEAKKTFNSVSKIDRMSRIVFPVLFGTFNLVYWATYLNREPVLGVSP

tsA-201 = assay: Agonist activity at human GABAAalpha5beta2gamma2S receptor expressed in tsA-201cells by FLIPR membrane potential blue assay relative to GABA

T3 sequence (P24046 whole entry): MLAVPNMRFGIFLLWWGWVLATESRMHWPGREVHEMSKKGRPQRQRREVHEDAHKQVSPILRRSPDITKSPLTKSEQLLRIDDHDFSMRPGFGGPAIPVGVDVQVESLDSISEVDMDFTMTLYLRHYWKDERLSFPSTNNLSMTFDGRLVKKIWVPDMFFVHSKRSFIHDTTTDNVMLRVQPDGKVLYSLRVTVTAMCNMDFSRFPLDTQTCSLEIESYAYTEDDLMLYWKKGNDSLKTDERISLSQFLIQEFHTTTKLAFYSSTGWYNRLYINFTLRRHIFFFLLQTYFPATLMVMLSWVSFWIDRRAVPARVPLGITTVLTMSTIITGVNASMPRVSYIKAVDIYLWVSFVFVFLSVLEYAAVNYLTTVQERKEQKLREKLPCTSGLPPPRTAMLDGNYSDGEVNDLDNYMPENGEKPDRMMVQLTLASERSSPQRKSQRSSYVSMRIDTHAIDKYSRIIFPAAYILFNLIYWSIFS

Molecule Nc1ncccc1CC(=O)O has a Ki [1] of over 100 µM.

Molecule O=C(O)C1CN=CNC1 (centres undefined) has a Ki [1] of 5.3 µM, a pKi [1] of 5.29 and a pKa [2] of 12.2. The EC50 [3] was “Active” and the Rmax [4] was 25%.

For Nc1ncccc1C(=O)O, the Ki [1] was over 100 µM.

Nc1cc(C(=O)O)ccn1 showed a Ki [1] of 19 µM.

Work on CNc1ccc(C(=O)O)cn1 yielded a Ki [1] of over 100 µM.

Nc1ccc(CC(=O)O)cn1 gave a Ki [1] of 90 µM.

Work on CNC1=NCC(C(=O)O)CC1 (centres undefined) yielded a Ki [1] of 49 µM, a pKi [1] of 4.32 and an EC50 ([5]; read-out: EC50) of over 1000 µM. It also gave a pEC50 [3] of under 3.

For Cc1nc(N)ccc1C(=O)O, the EC50 ([6]; tsa-201) was “Active”, the Ki [1] was 1.4 µM and the EC50 [3] was “Active”.

With Nc1ncc(C(=O)O)cc1I the Ki [1] was over 100 µM.

Work on CCCCc1nc(N)ccc1C(=O)O yielded an EC50 ([6]; read-out: EC50) of over 1000 µM, a pEC50 ([6]; tsa-201) of under 3 and a Ki [1] of 7.1 µM. For the same molecule, the EC50 ([5]; read-out: EC50) was over 1000 µM and the pEC50 [3] was under 3.

CCc1nc(N)ccc1C(=O)O showed an EC50 ([6]; read-out: EC50) of over 1000 µM, a pEC50 ([6]; tsa-201) of under 3 and a Ki [1] of 2.1 µM. For the same molecule, the EC50 ([5]; read-out: EC50) was over 1000 µM and the pEC50 [3] was under 3.

With Nc1ccc(C(=O)O)cn1 the EC50 ([6]; tsa-201) was “Active”, the Ki [1] was 4.4 µM and the pKi [1] was 5.39. The pKa [2] was 6.2, the EC50 ([5]; read-out: EC50) was over 300 µM and the EC50 ([5]; read-out: pEC50 (converted)) was over 316 µM.

For Nc1ccc(C(=O)O)c(Cl)n1, the Ki [1] was over 100 µM.

Work on NC1=NCC(C(=O)O)CN1 (centres undefined) yielded an Rmax [7] of 91%, an EC50 ([6]; read-out: EC50) of 8.1 µM and an EC50 ([6]; read-out: pEC50 (converted)) of 1.58 µM. It also gave an EC50 [8] of 2.1 µM, a pEC50 [8] of 5.68 and a Ki [1] of 0.54 µM. The pKa [2] was 12.7, the Rmax [9] was 85% and the EC50 [10] was 19 µM. It also gave an EC50 ([5]; read-out: EC50) of 14 µM, an Rmax [11] of 55% and an EC50 [12] of 9.4 µM. It also gave an Rmax (tsA-201) of 113%.

In the case of NCc1cc(=O)[nH]o1 [MUSCIMOL], the Ki [1] is reported as 0.006 µM.
